# Screening data as filed in PubChem.
# The list is not random: actives were taken first. Their share in the collection is about 1.3%.
# GSK3 alpha inh: blockers of GSK3A enzyme activity – biochemical, luminescence, cell-free homogeneous, HTS, primary screen; Glycogen synthase kinase-3 alpha (Homo sapiens), P49840; GSK-3 alpha kinase, ADP-Glo luminescence, 60 min; hit rate 0.1% among 320,000; inhibition, % at 10 µM;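 active = more than half of replicates show inhibition above 20%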;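 also: GST-tagged GSK-3 alpha with peptide substrate and 25 µM ATP; 0% = DMSO neutral wells and 100% = GW8510 positive control wells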
# STK33 kinase inh: inhibitors of purified STK33 kinase, primary screen, biochemical, ADP-Glo luminescence, homogeneous, cell-free; AID 2661, 2010; hit rate 0.073% among 320,000; inhibition, % at 10 µM; Serine/threonine-protein kinase 33 (Homo sapiens), Q9BYT3; MBP phosphorylation;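 active = inhibition at or above 25%, using the most active replicate where run in duplicate; inactive = inhibition below 25%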
# H9c2 TAG inh: inhibitors of triacylglycerol accumulation, primary screen, cell-based, uHTS, fluorescence, H9c2; H9c2 cells, Nile Red lipid (TAG) fluorescence; cells loaded with 200 µM oleic acid; inhibition, % at 12.5 µM; hit rate 0.66% among 230,000;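 active = pattern-corrected inhibition of lipid staining of at least 50% with the nuclear-stain viability signal not falling by more than 50%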;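 also: 0% = DMSO wells and 100% = triacsin C control wells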
# GSK3B inh: human GSK3beta kinase inhibitors, primary screen, biochemical, cell-free homogeneous, HTS; Glycogen synthase kinase-3 beta (Homo sapiens), P49841; GST-GSK3beta kinase, ADP-Glo luminescence, 60 min; hits give low values; activity score (negative = inhibition), % at 10 µM; hit rate 0.038% among 300,000; AID 2097, 2009;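 active = more than half of replicate wells score below -50%, meaning over 50% inhibition versus plate controls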;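 also: 0% = median DMSO wells and -100% = median GW8510 positive control wells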
# Target sequence (P49841 whole entry, looked up): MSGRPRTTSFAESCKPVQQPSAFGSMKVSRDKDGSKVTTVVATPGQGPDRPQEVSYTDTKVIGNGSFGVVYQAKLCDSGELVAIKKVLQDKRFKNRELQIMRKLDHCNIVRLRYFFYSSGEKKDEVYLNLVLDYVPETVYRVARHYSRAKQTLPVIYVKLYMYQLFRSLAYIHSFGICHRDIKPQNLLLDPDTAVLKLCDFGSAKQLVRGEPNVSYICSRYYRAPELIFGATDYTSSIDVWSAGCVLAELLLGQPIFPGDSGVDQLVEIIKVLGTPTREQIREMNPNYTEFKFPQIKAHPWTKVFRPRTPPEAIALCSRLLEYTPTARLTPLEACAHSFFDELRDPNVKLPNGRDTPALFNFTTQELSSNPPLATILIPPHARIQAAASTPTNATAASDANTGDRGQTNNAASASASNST
#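 Assay system: GST-tagged human GSK3beta kinase, cell-free; Input: 1.6 ng GSK3beta; Medium: Tris/MgCl2 kinase buffer; Timing: 60 min enzyme reaction, room temperature; Signal: ADP-Glo luminescence quantifying ADP generated by kinase; Evaluation: score relative to plate controls; Benchmarks: DMSO neutral wells and GW8510 at 20 µM as positive.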
# LANA-H2A inh: blockers of LANA interaction with H2A/H2B – biochemical, FP readout, HTS, primary screen; Protein LANA1 (Human herpesvirus 8 type P (isolate GK18)), Q9QR71; cell-free LANA-H2A/H2B peptide, fluorescence polarization; inhibition, % (test concentration not listed); hit rate 0.6% among 320,000; AID 2629, 2010; in the data active = inhibition mostly above about 10%, no sharp cut-off; inactive = mostly below about 6.7%
# Lipid droplet: inhibitors of hepatocyte lipid droplet formation, primary screen, imaging, high-throughput imaging, BODIPY stain. inhibition, % at 6.5 µM. hit rate 0.4% among 240,000. AID 1656, 2009. AML12 mouse hepatocytes, oleate lipid droplets;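 active = lipid droplet intensity inhibited by at least 50%, with more than 500 cells counted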
#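 Test system: AML12 mouse liver cells; schedule: overnight exposure; technique: high-content imaging of BODIPY-stained droplets and DAPI nuclei; read-out: % inhibition of corrected integrated BODIPY droplet signal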
# Lipid drop inh: hepatocyte lipid droplet accumulation inhibitors, confirmation, imaging, AML12 mouse hepatocytes, single concentration, high-content. BODIPY lipid droplet imaging; droplets induced with 100 µM oleic acid. inhibition, % at 5.2 µM. hit rate 65% among 870. shares compounds with Lipid droplet;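 active = inhibition of lipid droplet metric at least 50%, with more than 300 cells in each of four replicates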;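 also: plate controls were DMSO with oleic acid for no effect and 5 µM Triacsin-C for full effect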
# AML12 tox img: AML12 hepatocyte cytotoxicity, counter-screen for hepatic lipid droplet formation project, imaging, DAPI nuclear morphology imaging; shares compounds with Lipid droplet; AML12 mouse hepatocytes; hits give high values; cells fed 100 µM oleate overnight; z-score at 5 µM; hit rate 3% among 870; AID 463200, 2010; in the data active = z-score above about 6.3;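 also: compound exposure lasted overnight at 37 °C before fixation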
# AML12 tox ATP: AML12 hepatocyte cytotoxicity, confirmation, cytotoxicity control for hepatic lipid droplet formation project, cell-based, single concentration | shares compounds with Lipid droplet | AML12 mouse hepatocyte viability, ATP luminescence; cells loaded with 100 µM oleic acid | cytotoxicity, % at 50 µM | 530 tested, under 10 active | AID 463219, 2010;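 active = cytotoxicity above 50% in each of four replicates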;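 also: compound exposure lasted overnight at 37 °C before the ATP read; 0% = DMSO-treated cells and 100% = wells with no cells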
# TAG conf: triacylglycerol accumulation inhibitors, retest, confirmation, cell-based, single concentration, Nile Red fluorescence, H9c2 | shares compounds with H9c2 TAG inh | H9c2 lipid accumulation; cells loaded with 200 µM oleic acid | inhibition, % at 12.5 µM | hit rate 71% among 990 | AID 651629, 2012;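 active = mean inhibition across replicates of 40% or more; inactive = mean inhibition below 40%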;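 also: plate controls were DMSO only wells for no effect and Triacsin C treated wells for full effect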
# * = called active by the depositor; / = no result given.
SMILES,GSK3 alpha inh,STK33 kinase inh,H9c2 TAG inh,GSK3B inh,LANA-H2A inh,Lipid droplet,Lipid drop inh,AML12 tox img,AML12 tox ATP,others
Oc1ccc2ccccc2c1N=Nc1ccccc1F,-1,4,36,-2,-5,93*,95*,0.84,/,
Cc1ccc(NC(=O)N2CCN(C/C=C/c3ccccc3)CC2)cc1,-5,1,7,1,0,-1,/,/,/,
O=S1(=O)CCN(CCCc2ccccc2)CC1,/,/,5,/,/,/,/,/,/,
O=C(CN1CCCCC1)Nc1ccc(S(=O)(=O)N2CCCCCC2)cc1,0,1,/,3,-4,/,/,/,/,
Clc1cccc(Nc2nc(-c3ccncc3)cs2)c1,-3,-1,81*,-2,1,91*,58,17*,/,TAG conf=59*
CCCNS(=O)(=O)c1ccc(CCC(=O)Nc2cc(Cl)ccc2Oc2ccccc2)cc1,/,/,46,3,/,63*,93*,-0.022,38,
CCCc1cc(N2CCCC2)n2nc(C)c(-c3ccccc3)c2n1,1,0,66*,-2,0,60*,99*,0.31,-12,TAG conf=41*
CCOc1ccc(C(=O)Nc2ccc(NC(=S)NC(=O)CC)cc2)cc1Cl,-1,0,/,-2,0,50*,102*,0.14,7,
O=C(c1nn2c(C(F)(F)F)cc(-c3ccco3)nc2c1Br)N1CCCc2ccccc21,1,-1,14,4,-1,3,/,/,/,
CCCN1CCN(C(=O)c2ccc(-c3ccc([N+](=O)[O-])cc3)o2)CC1,-4,-1,13,/,4,/,/,/,/,
CCOC(=O)C1CCN(S(=O)(=O)c2ccc3c(c2)NC(=O)C(C)C(=O)N3)CC1 (centres undefined),0,-1,39,0,-8,63*,87*,-0.68,8,
COC(=O)[C@@H](CC(C)C)N(Cc1ccccc1)S(=O)(=O)N(Cc1ccccc1)[C@@H](CC(C)C)C(=O)OC,5,0,62*,/,-25,/,/,/,/,TAG conf=-19
COc1cccc(N=Nc2c(C)[nH]n(-c3ccccc3)c2=O)c1,1,-3,/,-1,-6,51*,103*,-0.7,12,
Cc1ccc(S(=O)(=O)N2CCCCC2)cc1C(=O)N(C)CCOc1ccccc1,3,-2,-10,0,-1,62*,-9,1.8,/,
COC(=O)c1cccc(Nc2nc(-c3cccnc3)nc3ccccc23)c1,2,2,32,-3,4,21,/,/,/,
Cc1ccc(-n2nc3c(=O)n(C(C)C(=O)NCCc4cccs4)nc(C)c3c2C)cc1 (centres undefined),1,-1,/,1,8,53*,96*,-0.5,20,
COc1ccc(N(Cc2cc(=O)[nH]c3ccccc23)C(C)=O)cc1,0,0,/,-1,2,75*,0,0.31,/,
COc1ccc(C(C(=O)NC(C)(C)C)N(Cc2ccc(C)cc2)C(=O)CCC(=O)Nc2cc(C)on2)cc1 (centres undefined),-2,0,41,0,0,70*,106*,-0.58,9,
CC(=O)NCCC(=O)Nc1sc2c(c1-c1nc3ccccc3[nH]1)CCCC2,0,3,/,3,1,/,/,/,/,
CCCCCCCCn1c(N2CCN(c3cccc(Cl)c3)CC2)nc2c1c(=O)[nH]c(=O)n2C,1,0,65*,1,-1,83*,98*,-1.1,16,TAG conf=66*
COc1cc(C(=O)Nc2nc3ccc(C)cc3s2)ccc1OCc1c(C)noc1C,0,1,51*,-3,-1,/,/,/,/,TAG conf=40
C[C@H](CO)N1C[C@H](C)[C@@H](CN(C)Cc2ccc(C(=O)O)cc2)Oc2c(NC(=O)c3ccncc3)cccc2C1=O,-4,0,-47,/,-2,/,/,/,/,
C=CC[C@@H](CC(=O)N(CCO)Cc1ccccc1)C(=O)N[C@H](COC(=O)[C@@H](CC=C)Cc1ccc(F)cc1)C(C)(C)C,0,-1,85*,/,-9,/,/,/,/,TAG conf=89*
COc1ccc(NC(=O)N2CCNC(=O)C2CC(=O)Nc2ccc(F)cc2)cc1 (centres undefined),-2,-1,-5,-2,-1,-17,/,/,/,
CCCCc1ccc(NC(=O)CSc2nc3ncccc3[nH]2)cc1,/,-2,/,2,5,52*,92*,-0.43,30,
SMILES,GSK3 alpha inh,STK33 kinase inh,H9c2 TAG inh,GSK3B inh,LANA-H2A inh,Lipid droplet,Lipid drop inh,AML12 tox img,AML12 tox ATP,others
O=C(COC(=O)COc1ccc(Cl)cc1Cl)Nc1cccnc1Cl,-3,-1,/,4,0,50*,12,-1,/,
CN(C)c1cccc(CNC(=O)c2csc([C@@H]3O[C@H](CO)[C@@H](O)[C@H]3O)n2)c1,/,/,-24,/,/,/,/,/,/,
CC(=O)c1ccc(OCCCC(=O)OCc2nnc(-c3ccc(Cl)cc3)o2)cc1,1,-1,/,4,0,/,/,/,/,
CC(O)CNc1nc2sc3c(c2c(=O)n1CCc1ccccc1)CCCCC3 (centres undefined),/,-1,25,3,7,4,/,/,/,
CC1Cc2ccccc2N1C(=O)CSc1ccccn1 (centres undefined),/,/,-7,/,/,/,/,/,/,
Cc1c(C(=O)NCCC2=CCCCC2)oc2ccc(S(=O)(=O)N3CCC4(CC3)OCCO4)cc12,-3,-3,52*,-1,5,6,/,/,/,TAG conf=33
O=C(COc1cccc2cccnc12)N/N=C/c1cccn1-c1ccc(F)cc1,-1,2,-34,1,0,-13,/,/,/,
CC(C)CN(C#N)c1nc(N2CCOCC2)nc(N2CCOCC2)n1,-3,-2,62*,25,0,/,/,/,/,TAG conf=45*
O=[N+]([O-])c1ccc(-c2cn3nc(-c4ccccc4)c(-c4ccccc4)nc3n2)cc1,0,0,87*,4,11,11,/,/,/,TAG conf=9
